Measured values gathered from unrelated publications.
HTR2B: 5-hydroxytryptamine receptor 2B (HTR2B, Homo sapiens, UniProt P41595)
Neuronal acetylcholine receptor; alpha3/beta4: Neuronal acetylcholine receptor; alpha3/beta4 (Rattus norvegicus, UniProt P04757+P12392)

| Structure (SMILES) | target | assay | conditions | quantity | result |
| --- | --- | --- | --- | --- | --- |
| Cc1cc(-c2ccccc2)nnc1NCCN1CCNCC1 | HTR2B | calcium signal, antagonist, fluorescence |  | IC50 | 0.054 µM |
| CC(C)N(CCc1c[nH]c2cccc(OC(=O)CCCC(=O)O)c12)C(C)C | HTR2B | ligand displacement, radioligand |  | IC50 | 3.6 µM |
| COc1ccc2[nH]c3c(c2c1)CCN(C)CC3 | Neuronal acetylcholine receptor; alpha3/beta4 | ion current, antagonist, two-electrode voltage clamp | oocytes | IC50 | 21.3 µM |
| Cn1ccc2cc3c(cc21)CCN3C(=O)Nc1cccnc1 | HTR2B | ligand displacement, radioligand |  | Ki | 0.0064 µM |
| CC[C@H](C)[C@H](NC(C)=O)C(=O)N[C@@H](CCC(=O)O)C(=O)N[C@H](C(=O)N[C@H](C=O)CC(=O)O)[C@@H](C)O | Caspase-4 (CASP4, Homo sapiens, UniProt P49662) | enzyme activity, inhibitor |  | IC50 | 0.555 µM |
| O=S(=O)(O)c1ccc2c(N=Nc3c(O)ccc4ccccc34)cccc2c1 | Bcl-2-related protein A1 (Mus musculus, UniProt Q07440, C113S/P104K) | ligand displacement, FP |  | IC50 | 32 µM |
| CNC(=O)c1ccc(-c2cnn3ccc(C(=O)N(C)c4ccc(Cl)c(C(=O)OC)c4)cc23)cc1 | HTR2B | cell-free assay |  | IC50 | > 30 µM |
| COc1ccc2c3c([nH]c2c1)CCN(C)CC3 | Neuronal acetylcholine receptor; alpha3/beta4 | ion current, antagonist, two-electrode voltage clamp | oocytes | IC50 | 31.4 µM |
| CN(C)C(=N)N=C(N)N | speB (Escherichia coli, UniProt P60651) | enzyme activity, inhibitor, absorbance | pH 6.5 | Ki | 1180 µM |
| COC(=O)c1cc(N(C)C(=O)c2ccn3ncc(-c4ccc(C(=O)O)cc4)c3c2)ccc1Cl | Rho-associated protein kinase 2 (ROCK2, Homo sapiens, UniProt O75116) | enzyme activity, inhibitor |  | IC50 | > 30 µM |
